Data on one compound can be found in ChEMBL document CHEMBL4765233, “From Lead to Drug Candidate: Optimization of 3-(Phenylethynyl)-1H-pyrazolo[3,4-d]pyrimidin-4-amine Derivatives as Agents for the Treatment of Triple Negative Breast Cancer” (J Med Chem, 2016).

Data set [1] addresses Fibroblast growth factor receptor 2 (Homo sapiens, UniProt P21802, N549H). Nature of the data set: Inhibition of human recombinant FGFR2 N549H mutant (456 to 770 residues) using GGEEEEYFELVKKKK as substrate incubated for 40 mins in presence of [gamma33P-ATP] by radiometric scintillation counting analysis.
Data set [2] can be described thus: Tmax in Sprague-Dawley rat at 10 mg/kg, po administered via gavage by LC-MS analysis. The data set is classed as ADME, organism-based. As to conditions: in vivo.
Data set [3] deals with MDA-MB-231. Briefly: Induction of apoptosis in human MDA-MB-231 cells incubated for 24 hrs by annexin V-FITC and propidium iodide staining based flow cytometry analysis. It counts as functional, cell-based. Particulars: dose 0.01-0.1 µM. In outline:
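MDA-MB-231 cells (2 × 10^5) plated in six-well plates, treated with vehicle or compound at various concentrations for 24 h at 37 °C. Harvested, washed with ice-cold PBS, stained with Annexin V-FITC/PI and analysed by flow cytometry.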

Data set [4] is described as follows: Acute toxicity in male Sprague-Dawley rat assessed as increase in body weight rate at 200 mg/kg, po administered as single dose observed until day 9 and monitored every 3 days. It counts as organism-based. Particulars: in vivo, 216 h, time 9 day. The gist of the method:
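Sprague-Dawley rats (n = 3) received a single oral dose of 200 mg/kg in sterile water with 25% (v/v) PEG400 plus 5% DMSO. Behaviour and side effects were monitored daily, and average body weight was measured every 3 days.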

The target in data set [5] is Mitogen-activated protein kinase 14 (Homo sapiens, UniProt Q16539). Nature of the data set: Inhibition of human full length recombinant p38alpha using myelin basic protein as substrate incubated for 40 mins in presence of [gamma33P-ATP] by radiometric scintillation counting analysis. The gist of the method:
(§1)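 Radiometric kinase assay run as an external profiling service, with ATP at the Km of each kinase. IC50 values are means of two independent experiments.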

For data set [6], the species on record is Danio rerio. Briefly: Antiangiogenesis activity in EGFP-labelled zebrafish embryo assessed as reduction in formation of intersegmental vessels at 1.25 to 5 uM incubated for overnight by fluorescence microscopic analysis. It counts as functional, organism-based. As to conditions: dose 1.25-5 µM. In outline:
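Transgenic FLK:EGFP zebrafish kept at 28 °C, pH 7.2−7.4, 14 h light/10 h dark. Embryos at 30 hpf incubated overnight with compound at 1.25, 2.5 or 5 μM beside a blank control. Fish anaesthetized, then vessels imaged by fluorescence microscopy.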

Data set [7] has as its target Platelet-derived growth factor receptor beta (Homo sapiens, UniProt P09619). Briefly: Inhibition of human recombinant PDGFRbeta (557 to end residues) using poly(Glu, Tyr)4:1 as substrate incubated for 40 mins in presence of [gamma33P-ATP] by radiometric scintillation counting analysis.
For data set [8], the target named is Tyrosine-protein kinase receptor TYRO3 (Homo sapiens, UniProt Q06418). Nature of the data set: Inhibition of human recombinant RSE (451 to end residues) using KVEKIGEGTYGVVYK as substrate incubated for 40 mins in presence of [gamma33P-ATP] by radiometric scintillation counting analysis. In outline: as §1
Sequence of Tyrosine-protein kinase receptor TYRO3 (Q06418 whole entry): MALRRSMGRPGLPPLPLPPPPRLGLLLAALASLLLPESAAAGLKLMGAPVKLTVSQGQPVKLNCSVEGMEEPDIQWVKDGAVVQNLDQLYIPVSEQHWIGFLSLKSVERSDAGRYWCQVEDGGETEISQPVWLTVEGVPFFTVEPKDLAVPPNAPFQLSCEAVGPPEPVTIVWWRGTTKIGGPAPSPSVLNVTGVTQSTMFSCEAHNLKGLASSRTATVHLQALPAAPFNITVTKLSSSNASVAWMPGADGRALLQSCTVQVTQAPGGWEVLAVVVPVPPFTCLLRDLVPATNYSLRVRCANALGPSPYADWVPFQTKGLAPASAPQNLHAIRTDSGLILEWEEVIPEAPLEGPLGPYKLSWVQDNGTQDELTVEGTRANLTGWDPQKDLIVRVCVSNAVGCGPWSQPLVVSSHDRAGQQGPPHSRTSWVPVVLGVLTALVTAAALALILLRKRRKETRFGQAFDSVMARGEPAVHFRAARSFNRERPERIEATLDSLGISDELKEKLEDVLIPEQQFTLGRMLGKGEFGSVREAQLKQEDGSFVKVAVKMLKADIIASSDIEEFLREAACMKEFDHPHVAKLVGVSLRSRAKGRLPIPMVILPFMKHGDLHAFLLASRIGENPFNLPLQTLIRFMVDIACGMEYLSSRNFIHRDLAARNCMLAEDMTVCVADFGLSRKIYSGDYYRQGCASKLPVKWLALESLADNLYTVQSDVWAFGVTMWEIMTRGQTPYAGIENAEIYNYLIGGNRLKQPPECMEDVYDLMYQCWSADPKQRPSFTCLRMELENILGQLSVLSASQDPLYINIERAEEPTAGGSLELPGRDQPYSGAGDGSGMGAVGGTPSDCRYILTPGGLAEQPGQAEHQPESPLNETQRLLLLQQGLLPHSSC
Data set [9] deals with MDA-MB-231. Briefly: Inhibition of Fra1 phosphorylation in human MDA-MB-231 cells at >0.03 uM incubated for 20 hrs by Western blot analysis. The data set is classed as functional, cell-based. As to conditions: dose microM >0.03, time 20.0 hrs. In outline:
(§2)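 MDA-MB-231 cells treated with a series of concentrations for 20 h at 37 °C. Cells washed with ice-cold saline and lysed in RIPA buffer with protease cocktail. Lysates cleared at 12000 rpm for 10 min at 4 °C and protein quantified by Bradford. Equal protein separated by SDS-PAGE, transferred to PVDF and probed with antibodies.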

Data set [10] deals with Mus musculus. Briefly: Reduction in CD31 expression in tumor tissue of SCID mouse xenografted with human MDA-MB-231 cells at 40 mg/kg, po QD for 21 days by immunohistochemical analysis. The data set is classed as functional, organism-based. Particulars: dose 40.0 mg/kg/day, time 21.0 day. The gist of the method: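 SCID mice carried subcutaneous MDA-MB-231 xenografts (5 × 10^6 cells in 100 μL). Oral dosing in water with 25% PEG400 and 5% DMSO began at 150–200 mm3. Tumours were removed at the end of study, formalin-fixed and paraffin-embedded, then immunostained.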

For data set [11], the target named is Proto-oncogene tyrosine-protein kinase Src (Homo sapiens) (UniProt P12931). Briefly: Inhibition of Src in human MDA-MB-231 cells assessed as inhibition of STAT3 phosphorylation at 0.1 to 0.3 uM incubated for 20 hrs by Western blot analysis. It counts as cell-based. As to conditions: dose 0.1-0.3 µM. The gist of the method:
as §2

Data set [12] concerns the target Ribosomal protein S6 kinase alpha-1 (Homo sapiens, UniProt Q15418). Nature of the data set: Inhibition of human full length recombinant RSK1 using KKKNRTLSVA as substrate incubated for 40 mins in presence of [gamma33P-ATP] by radiometric scintillation counting analysis. In outline:
as §1

Data set [13] can be described thus: Metabolic stability in rat liver microsomes assessed as parent compound remaining at 1 uM measured after 60 mins in presence of NADPH by HPLC-MS/MS analysis. It counts as ADME, Microsome. Particulars: read-out: Stabilty. The gist of the method:
(§3)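 Compound at 1 μM incubated with 0.5 mg/mL liver microsomes and 1 mM NADPH. Samples taken at 0, 10, 15, 30, 45 and 60 min and quenched with acetonitrile. After centrifugation, supernatant analysed by HPLC-MS/MS, with percent parent remaining relative to the 0 min area.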

For data set [14], the target named is Ephrin type-A receptor 4 (Homo sapiens, UniProt P54764). Briefly: Inhibition of human recombinant EPHA4 (601 to 892 residues) using poly(Glu,Tyr)4:1 as substrate incubated for 40 mins in presence of [gamma33P-ATP] by radiometric scintillation counting analysis. The gist of the method:
as §1

Data set [15] is described as follows: Metabolic stability in human liver microsomes assessed as parent compound remaining at 1 uM measured after 60 mins in presence of NADPH by HPLC-MS/MS analysis. It counts as ADME, Microsome. Particulars: read-out: Stabilty. In outline: as §3
Data set [16] is described as follows: Toxicity in SCID mouse xenografted with MDA-MB-231 cells assessed as animal death at 40 mg/kg, po qd for 15 days. It counts as organism-based. As to conditions: in vivo, dose 40 mg/kg/day, time 15 day, read-out: Activity.
Data set [17] concerns MDA-MB-231. Nature of the data set: Induction of apoptosis in human MDA-MB-231 cells assessed as late apoptotic cells at 0.1 uM incubated for 24 hrs by annexin V-FITC and propidium iodide staining based flow cytometry analysis (reference value: 0.85 %). It counts as functional.
The subject of data set [18] is MDA-MB-231. Briefly: Induction of apoptosis in human MDA-MB-231 cells assessed as necrotic cells at 0.03 uM incubated for 24 hrs by annexin V-FITC and propidium iodide staining based flow cytometry analysis (reference value: 0.2 %). The data set is classed as functional.
The subject of data set [19] is Mus musculus. Briefly: In vivo inhibition of Src in SCID mouse xenografted with human MDA-MB-231 cells assessed as reduction in phosphorylation of Src in tumor tissue at 40 mg/kg, po QD for 21 days by immunohistochemical analysis. The data set is classed as functional, organism-based. Particulars: dose 40.0 mg/kg/day, time 21.0 day. The gist of the method:
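Tumors taken from xenografted SCID mice dosed orally at 40 mg/kg/q.d. or given control; mice euthanized at set times. Tumors formalin-fixed and paraffin-embedded, stained by immunohistochemistry for phospho-proteins, and imaged by light microscopy.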

Data set [20] concerns MDA-MB-231. Briefly: Inhibition of colony formation in human MDA-MB-231 cells at >0.1 uM treated for 12 days by crystal violet staining based visual analysis. The data set is classed as functional. Particulars: dose microM >0.1; time 12 day. The gist of the method:
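MDA-MB-231 cells seeded at 5000 per well in six-well plates and treated the next day, with drug-containing medium replaced every 4 days. After 12 days, colonies fixed with methanol and stained with crystal violet, then photographed.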

The source made the active and inactive calls. No cut-off for these calls is given here. Where only a bound is given, the exact number is not on record here.

Sequence of Ephrin type-A receptor 4 (P54764 whole entry, the tested form may be a part): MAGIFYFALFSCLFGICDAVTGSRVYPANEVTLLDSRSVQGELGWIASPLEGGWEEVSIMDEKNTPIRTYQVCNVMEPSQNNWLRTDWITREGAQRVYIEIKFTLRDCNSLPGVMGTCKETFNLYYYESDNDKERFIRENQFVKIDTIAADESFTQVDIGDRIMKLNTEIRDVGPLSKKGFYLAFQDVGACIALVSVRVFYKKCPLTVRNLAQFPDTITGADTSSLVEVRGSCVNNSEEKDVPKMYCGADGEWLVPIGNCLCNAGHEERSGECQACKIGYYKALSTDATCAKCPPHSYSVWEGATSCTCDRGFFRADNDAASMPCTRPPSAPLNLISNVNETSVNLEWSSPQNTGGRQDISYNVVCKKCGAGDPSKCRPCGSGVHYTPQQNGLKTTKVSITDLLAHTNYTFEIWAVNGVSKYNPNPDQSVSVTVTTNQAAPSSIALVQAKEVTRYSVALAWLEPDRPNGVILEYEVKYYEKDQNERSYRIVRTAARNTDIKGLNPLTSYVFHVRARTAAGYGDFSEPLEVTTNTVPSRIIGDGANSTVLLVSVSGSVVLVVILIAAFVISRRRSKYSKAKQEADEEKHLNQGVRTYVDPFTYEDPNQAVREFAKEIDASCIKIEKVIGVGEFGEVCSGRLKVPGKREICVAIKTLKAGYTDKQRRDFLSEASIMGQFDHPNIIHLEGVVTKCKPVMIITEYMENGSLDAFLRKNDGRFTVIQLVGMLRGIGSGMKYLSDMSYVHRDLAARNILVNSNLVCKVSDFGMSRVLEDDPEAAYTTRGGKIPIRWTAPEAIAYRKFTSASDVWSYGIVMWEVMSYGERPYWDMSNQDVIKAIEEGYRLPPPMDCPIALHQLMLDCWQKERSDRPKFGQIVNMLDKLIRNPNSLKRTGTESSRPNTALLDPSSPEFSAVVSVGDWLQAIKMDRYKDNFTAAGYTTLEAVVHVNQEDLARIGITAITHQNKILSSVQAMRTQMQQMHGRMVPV
Sequence of Mitogen-activated protein kinase 14 (Q16539 whole entry): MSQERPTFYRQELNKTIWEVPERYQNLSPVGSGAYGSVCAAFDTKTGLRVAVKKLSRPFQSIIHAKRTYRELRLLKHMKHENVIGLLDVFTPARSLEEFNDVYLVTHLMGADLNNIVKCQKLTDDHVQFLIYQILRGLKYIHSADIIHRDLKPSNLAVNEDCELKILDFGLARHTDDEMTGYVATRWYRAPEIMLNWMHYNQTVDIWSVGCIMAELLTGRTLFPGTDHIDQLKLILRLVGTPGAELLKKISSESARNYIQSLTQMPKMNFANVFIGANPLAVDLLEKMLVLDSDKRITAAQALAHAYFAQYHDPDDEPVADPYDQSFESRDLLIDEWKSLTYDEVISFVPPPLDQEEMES
Sequence of Platelet-derived growth factor receptor beta (P09619 whole entry): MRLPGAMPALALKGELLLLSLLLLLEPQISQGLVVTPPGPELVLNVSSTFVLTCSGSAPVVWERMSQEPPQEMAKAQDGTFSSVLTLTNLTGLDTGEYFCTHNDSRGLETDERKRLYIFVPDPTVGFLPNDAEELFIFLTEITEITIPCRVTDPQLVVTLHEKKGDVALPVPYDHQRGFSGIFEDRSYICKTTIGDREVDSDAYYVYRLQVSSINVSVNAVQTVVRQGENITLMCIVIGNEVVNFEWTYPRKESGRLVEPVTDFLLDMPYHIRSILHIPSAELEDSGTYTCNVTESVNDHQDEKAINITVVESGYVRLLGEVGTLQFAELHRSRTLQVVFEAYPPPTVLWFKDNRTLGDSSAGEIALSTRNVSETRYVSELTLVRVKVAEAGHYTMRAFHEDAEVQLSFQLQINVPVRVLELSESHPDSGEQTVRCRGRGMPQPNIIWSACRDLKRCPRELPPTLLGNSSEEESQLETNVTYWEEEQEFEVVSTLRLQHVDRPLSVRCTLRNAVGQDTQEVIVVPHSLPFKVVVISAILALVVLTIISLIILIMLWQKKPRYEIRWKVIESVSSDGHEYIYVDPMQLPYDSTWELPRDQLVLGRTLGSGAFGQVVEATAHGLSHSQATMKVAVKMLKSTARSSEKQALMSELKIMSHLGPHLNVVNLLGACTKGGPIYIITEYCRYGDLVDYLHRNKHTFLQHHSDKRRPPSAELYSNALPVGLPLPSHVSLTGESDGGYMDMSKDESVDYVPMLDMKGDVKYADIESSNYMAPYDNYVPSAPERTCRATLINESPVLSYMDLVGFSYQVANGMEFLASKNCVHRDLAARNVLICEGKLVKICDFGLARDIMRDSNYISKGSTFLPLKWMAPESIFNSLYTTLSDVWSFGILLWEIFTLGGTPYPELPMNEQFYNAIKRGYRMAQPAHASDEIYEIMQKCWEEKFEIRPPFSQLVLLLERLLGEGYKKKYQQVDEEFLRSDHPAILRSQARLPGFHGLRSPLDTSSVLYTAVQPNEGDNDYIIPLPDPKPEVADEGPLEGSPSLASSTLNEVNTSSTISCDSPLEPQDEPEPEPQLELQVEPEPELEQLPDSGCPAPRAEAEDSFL
Sequence of Fibroblast growth factor receptor 2 (P21802 22-821 N549H limits assumed): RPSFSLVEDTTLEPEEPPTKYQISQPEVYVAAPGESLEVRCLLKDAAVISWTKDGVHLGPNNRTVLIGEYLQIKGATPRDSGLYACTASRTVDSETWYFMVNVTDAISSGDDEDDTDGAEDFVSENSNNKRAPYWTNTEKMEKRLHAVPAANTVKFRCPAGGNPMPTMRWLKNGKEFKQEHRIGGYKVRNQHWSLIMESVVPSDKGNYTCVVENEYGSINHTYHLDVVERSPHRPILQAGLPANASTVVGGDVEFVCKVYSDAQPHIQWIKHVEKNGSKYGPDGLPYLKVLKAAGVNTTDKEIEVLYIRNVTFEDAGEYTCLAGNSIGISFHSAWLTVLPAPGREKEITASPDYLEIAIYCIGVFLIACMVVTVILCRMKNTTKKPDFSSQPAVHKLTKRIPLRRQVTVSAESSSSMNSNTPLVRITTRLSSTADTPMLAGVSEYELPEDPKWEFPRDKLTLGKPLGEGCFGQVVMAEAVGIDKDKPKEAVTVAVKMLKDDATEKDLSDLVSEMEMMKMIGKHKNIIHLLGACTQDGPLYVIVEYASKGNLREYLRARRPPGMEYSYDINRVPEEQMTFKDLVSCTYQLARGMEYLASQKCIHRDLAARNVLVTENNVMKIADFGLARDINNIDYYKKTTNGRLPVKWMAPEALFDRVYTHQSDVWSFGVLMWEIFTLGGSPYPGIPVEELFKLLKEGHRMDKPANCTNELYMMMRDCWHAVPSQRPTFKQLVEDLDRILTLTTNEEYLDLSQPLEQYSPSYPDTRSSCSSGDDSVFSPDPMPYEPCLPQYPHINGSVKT
Sequence of Ribosomal protein S6 kinase alpha-1 (Q15418 whole entry): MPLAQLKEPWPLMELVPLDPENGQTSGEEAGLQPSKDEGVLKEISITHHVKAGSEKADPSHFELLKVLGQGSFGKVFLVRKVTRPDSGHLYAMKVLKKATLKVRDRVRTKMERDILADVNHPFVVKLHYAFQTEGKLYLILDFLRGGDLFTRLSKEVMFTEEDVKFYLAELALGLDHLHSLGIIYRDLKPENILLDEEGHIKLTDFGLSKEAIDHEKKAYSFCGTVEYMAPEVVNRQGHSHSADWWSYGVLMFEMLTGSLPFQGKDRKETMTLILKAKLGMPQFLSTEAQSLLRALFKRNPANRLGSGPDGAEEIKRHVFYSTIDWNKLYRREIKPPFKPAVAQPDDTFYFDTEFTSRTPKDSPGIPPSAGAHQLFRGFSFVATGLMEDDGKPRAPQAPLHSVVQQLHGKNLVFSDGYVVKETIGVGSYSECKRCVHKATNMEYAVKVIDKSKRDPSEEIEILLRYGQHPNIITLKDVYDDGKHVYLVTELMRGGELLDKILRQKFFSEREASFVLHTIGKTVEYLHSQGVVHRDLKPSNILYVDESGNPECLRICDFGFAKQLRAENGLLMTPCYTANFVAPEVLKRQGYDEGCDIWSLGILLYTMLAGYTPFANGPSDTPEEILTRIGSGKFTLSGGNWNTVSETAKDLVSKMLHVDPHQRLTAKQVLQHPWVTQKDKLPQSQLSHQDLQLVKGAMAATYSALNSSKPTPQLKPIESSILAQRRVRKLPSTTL

`Cc1ccc(NC(=O)c2ccc(C)c(C(F)(F)F)c2)cc1C#Cc1nn([C@H]2CC[C@H](O)CC2)c2ncnc(N)c12`: the concentration for half-maximal inhibition (IC50) in [1] is 40 nM; in data set [5], 342 nM; in [7] it was more than 10000 nM; in data set [8], 351 nM; in [12], 559 nM; in data set [14], 227 nM. Further, the time to peak (Tmax) in [2] worked out at 4 h. Moreover, the Activity result is “Dose-dependent effect” in [3], “Toxic” in [4], 17.35% in data set [17] and 2.42% in data set [18]. For the same compound, the outcome in data set [6] was Active. In addition, the inhibition entry in [9], in [10], in data set [11] and in data set [19] was “Active” in each case. Besides, the remaining at 1 h, 1 µM in [13] and in [15] was more than 90% throughout. Also, the mortality at 360 h in data set [16] worked out at 0%. Besides, in data set [20], the “inhibition (INH)” value was found to be 100%.
